In ChEMBL document CHEMBL1126697, “Bis(heteroaryl)piperazine (BHAP) reverse transcriptase inhibitors: structure-activity relationships of novel substituted indole analogues and the identification of 1-[(5-methanesulfonamido-1H-indol-2-yl)-carbonyl]-4-[3- [(1-methylethyl)amino]-pyridinyl]piperazine monomethanesulfonate (U-90152S), a …” (J Med Chem, 1993):
Counter-ions that a name gives are not always drawn.

Assays:
[1] = test system: Human immunodeficiency virus 1; test: Inhibition of HIV-1 IIIB replication in MT2 (human lymphocyte) cells.; assay type: functional; conditions: Human immunodeficiency virus 1, MT2; read-out: ED50 (the source's name)
How it was run: (§1)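 HIV-1 IIIb infected MT-2 cells at multiplicity of infection 0.001. Syncytium formation scored 4 days post-infection, at peak viral cytopathic effect. Three drug concentrations, 10-fold dilution series. ED50 given as a range when it fell between dilutions. Viability by trypan blue exclusion.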

[2] = molecular target: Human immunodeficiency virus type 1 reverse transcriptase (Human immunodeficiency virus 1, UniProt Q72547); test: In vitro inhibition of HIV-1 reverse transcriptase
[3] = molecular target: Human immunodeficiency virus type 1 reverse transcriptase (Human immunodeficiency virus 1) (UniProt Q72547); test: In vitro inhibition of HIV-1 reverse transcriptase at 100 uM
[4] = Cytotoxic concentration against PBMC cells; assay type: functional; conditions: Homo sapiens
How it was run: (§2)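 PBMC (1×10^6 cells) infected with inoculum containing 1 ng p24 of HIV-1 D34 isolate. Supernatant p24 measured 4 days after infection. Four drug concentrations, 10-fold dilution series. ED50 given as a range when it fell between dilutions. Viability by mitogen-stimulated cell proliferation. Mesylate salts used in this assay.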

MT2 = test: Cytotoxic concentration against MT-2 cells; assay type: functional; conditions: Homo sapiens; how it was run: as §1
[5] = test system: Human immunodeficiency virus 1; test: Inhibition of HIV-1 D34 replication in human peripheral blood mononuclear cells.; assay type: functional; conditions: read-out: ED50 (the source's name); how it was run: as §2
[6] = test system: Human immunodeficiency virus 1; test: Inhibition of HIV-1 replication in human lymphocytes [peripheral blood mononuclear cells (PBMC)/D34 was determined as effective dose; assay type: functional; conditions: read-out: ED50 (the source's name); how it was run: as §2

| SMILES | EC50 [1] [µM] | IC50 [2] [µM] | inhibition [3] [%] | CC50 [4] [µM] | CC50 (MT2) [µM] | EC50 [5] [µM] | EC50 [6] [µM] |
| --- | --- | --- | --- | --- | --- | --- | --- |
| CC(C)Nc1cccnc1N1CCN(C(=O)c2cc3cc(NC(=O)C(F)(F)F)ccc3[nH]2)CC1 | 0.21 | 27 | 85 | > 10 | > 10 | 0.001 |  |
| CC(C)Nc1cccnc1N1CCN(C(=O)c2cc3ccc(O)cc3[nH]2)CC1 |  | 1.2 | 97 | > 10 | > 10 |  |  |
| CC(C)Nc1cccnc1N1CCN(C(=O)c2cc3cc(N)ccc3[nH]2)CC1 |  | 1 | 94 | > 10 | > 10 | 0.01 |  |
| Cc1ccc2[nH]c(C(=O)N3CCN(c4ncccc4NC(C)C)CC3)cc2c1 | 0.26 | 34 | 68 | > 10 | > 10 | 0.01 |  |
| CC(C)Nc1cccnc1N1CCN(C(=O)c2cc3cc(NS(C)(=O)=O)ccc3[nH]2)CC1 [DELAVIRDINE] | 0.01 |  |  | > 10 | > 30 | 0.0001 |  |
| CC(C)Nc1cccnc1N1CCN(C(=O)c2cc3ccc(F)cc3[nH]2)CC1 | 0.26 | 4.4 | 96 | > 10 | > 10 | 0.001 |  |
| CC(C)Nc1cccnc1N1CCN(C(=O)c2cc3ccc(C#N)cc3[nH]2)CC1 |  | 3.9 | 74 | > 10 | > 10 |  |  |
| COC(=O)Nc1ccc2[nH]c(C(=O)N3CCN(c4ncccc4NC(C)C)CC3)cc2c1 |  | 2.5 | 96 | > 10 | > 10 | 0.0001 |  |
| CC(C)Nc1cccnc1N1CCN(C(=O)c2cc3ccc(OS(C)(=O)=O)cc3[nH]2)CC1 |  | 2.2 | 97 | > 10 | > 10 |  |  |
| CC(C)Nc1cccnc1N1CCN(C(=O)c2cc3ccc(C=O)cc3[nH]2)CC1 | < 0.26 | 1.4 | 94 | > 10 | > 10 | 0.0001 |  |
| CC(C)Nc1cccnc1N1CCN(C(=O)c2cc3cc(OCc4ccccc4)ccc3[nH]2)CC1 | < 0.21 | 4.3 | 74 | > 10 | > 10 | 0.01 |  |
| CC(C)Nc1cccnc1N1CCN(C(=O)c2cc3cc(O)ccc3[nH]2)CC1 | < 0.26 | 1.3 | 98 | > 10 | > 10 | 0.001 |  |
| CC(C)Nc1cccnc1N1CCN(C(=O)c2cc3ccc(CO)cc3[nH]2)CC1 | < 0.25 | 0.76 | 98 | > 10 | > 10 | 0.001 |  |
| Cc1ccnc2c1NC(=O)c1cccnc1N2C1CC1 [NEVIRAPINE] |  |  | 93 | > 10 | > 10 | 0.01 |  |
| CC(C)Nc1cccnc1N1CCN(C(=O)c2cc3ccccc3[nH]2)CC1 | 0.3 | 1.2 | 96 | > 10 | > 10 | 0.001 |  |
| CC(C)Nc1cccnc1N1CCN(C(=O)c2cc3ccc(OCc4ccccc4)cc3[nH]2)CC1 |  | 37 | 65 | > 10 | > 10 | 0.1 |  |
| Cc1cn([C@H]2C[C@H](N=[N+]=[N-])[C@@H](CO)O2)c(=O)[nH]c1=O [ZIDOVUDINE] | 0.07 |  |  | > 10 | > 10 | 0.001 |  |
| CCNc1cccnc1N1CCN(C(=O)c2cc3cc(OC)ccc3[nH]2)CC1 [ATEVIRDINE MESYLATE] | < 0.2 |  | 92 | > 10 | > 10 | 0.001 |  |
| CCNc1cccnc1N1CCN(C(=O)c2cc3cc(O)ccc3[nH]2)CC1 | 0.27 | 2 | 89 | > 10 | > 10 |  | 0.01 |
| CCc1cc(NCc2nc3c(Cl)ccc(Cl)c3o2)c(O)nc1C [L-697661] | < 0.3 | 2.7 | 98 | > 10 | > 10 | < 0.0001 |  |
| CC(C)Nc1cccnc1N1CCN(C(=O)c2cc3cc(NS(=O)(=O)C(F)(F)F)ccc3[nH]2)CC1 | 0.2 | 8.3 | 94 | > 10 | > 10 | 0.1 |  |
| CC(C)Nc1cccnc1N1CCN(C(=O)c2cc3ccc(NS(C)(=O)=O)cc3[nH]2)CC1 | < 0.02 | 0.5 | 98 | > 10 | > 10 | 0.0001 |  |
| CCNc1cccnc1N1CCN(C(=O)c2cc3ccccc3[nH]2)CC1 | 0.3 | 4 | 96 | > 10 | > 10 | 0.01 |  |
| CC(C)Nc1cccnc1N1CCN(C(=O)c2cc3cc(OS(C)(=O)=O)ccc3[nH]2)CC1 |  | 5.5 | 97 | > 10 | > 10 |  |  |
| COc1ccc2cc(C(=O)N3CCN(c4ncccc4NC(C)C)CC3)[nH]c2c1 | < 0.25 | 1.3 | 97 | > 10 | > 10 | 0.01 |  |
| CC(C)Nc1cccnc1N1CCN(C(=O)c2cc3cc(N(C)S(C)(=O)=O)ccc3[nH]2)CC1 |  | 5.6 | 95 | > 10 | > 10 | 0.001 |  |
| CC(=O)Nc1ccc2[nH]c(C(=O)N3CCN(c4ncccc4NC(C)C)CC3)cc2c1 | > 10 | 1.8 | 94 | > 10 | > 10 | 0.01 |  |
